ChEMBL document CHEMBL1165878, “First biological evaluation of developed 3-benzyloxyfluorenes as novel class of MDR modulators” (Eur J Med Chem, 2010)

How the values were obtained:
[1] = Lipophilicity, log P of the compound; assay type: physicochemical; conditions: octanol/water
[2] = molecular target: T1, ATP-dependent translocase ABCB1 (Homo sapiens, UniProt P08183); experiment: Inhibition of ABCB1 efflux pump-mediated rhodamine 123 uptake expressed in mouse L5178Y cells assessed as fluorescence activity ratio at 1 uM; assay type: cell-based
[3] = molecular target: T1, ATP-dependent translocase ABCB1; experiment: Inhibition of ABCB1 efflux pump-mediated rhodamine 123 uptake expressed in mouse L5178Y cells assessed as fluorescence activity ratio at 10 uM; assay type: cell-based
How it was run: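 Mouse T lymphoma L5178Y parental line and an mdr1-retrovirally transfected subline overexpressing only ABCB1, grown in McCoy's 5A with 10% heat-inactivated horse serum and 2 mM glutamine. Rhodamine 123 uptake measured by flow cytometry, 1 ×10⁴ cells each, after resuspension in PBS. FAR = fluorescence of treated ABCB1 subline over parental line, each corrected to untreated control; mean of two determinations.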

T1 sequence (P08183 whole entry): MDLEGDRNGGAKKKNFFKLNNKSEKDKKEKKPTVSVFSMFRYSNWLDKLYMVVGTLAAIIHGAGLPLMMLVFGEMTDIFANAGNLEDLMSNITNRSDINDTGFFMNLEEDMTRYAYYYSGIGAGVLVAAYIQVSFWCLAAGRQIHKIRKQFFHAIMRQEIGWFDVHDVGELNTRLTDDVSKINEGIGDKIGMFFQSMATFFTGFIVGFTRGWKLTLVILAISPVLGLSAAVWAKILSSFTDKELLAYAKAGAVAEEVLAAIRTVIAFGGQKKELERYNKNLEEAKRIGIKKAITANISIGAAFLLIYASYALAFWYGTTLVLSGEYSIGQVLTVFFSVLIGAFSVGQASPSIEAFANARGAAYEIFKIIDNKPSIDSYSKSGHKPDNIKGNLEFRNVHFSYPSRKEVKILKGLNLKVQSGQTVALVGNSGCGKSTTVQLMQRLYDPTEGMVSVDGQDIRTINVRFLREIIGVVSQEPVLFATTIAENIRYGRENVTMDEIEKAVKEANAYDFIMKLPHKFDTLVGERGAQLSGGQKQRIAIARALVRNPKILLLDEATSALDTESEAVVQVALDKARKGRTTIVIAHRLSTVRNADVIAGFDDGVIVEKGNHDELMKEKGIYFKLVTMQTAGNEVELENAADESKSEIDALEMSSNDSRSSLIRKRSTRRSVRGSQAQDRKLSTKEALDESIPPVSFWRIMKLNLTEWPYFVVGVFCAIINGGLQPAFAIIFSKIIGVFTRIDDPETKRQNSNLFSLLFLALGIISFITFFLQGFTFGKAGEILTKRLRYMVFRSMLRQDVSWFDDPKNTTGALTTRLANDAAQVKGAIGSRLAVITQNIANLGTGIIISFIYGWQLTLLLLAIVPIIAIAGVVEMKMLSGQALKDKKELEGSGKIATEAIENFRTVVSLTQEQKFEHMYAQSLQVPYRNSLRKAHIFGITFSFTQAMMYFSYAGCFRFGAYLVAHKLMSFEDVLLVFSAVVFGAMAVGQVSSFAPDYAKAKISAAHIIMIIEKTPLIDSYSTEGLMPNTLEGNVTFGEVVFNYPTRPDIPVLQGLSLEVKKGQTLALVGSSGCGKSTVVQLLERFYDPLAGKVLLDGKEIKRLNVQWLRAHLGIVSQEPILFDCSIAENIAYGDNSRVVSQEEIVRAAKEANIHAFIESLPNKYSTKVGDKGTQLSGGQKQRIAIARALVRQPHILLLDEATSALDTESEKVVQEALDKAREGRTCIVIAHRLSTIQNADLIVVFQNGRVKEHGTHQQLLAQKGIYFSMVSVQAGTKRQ

logP [1]	Ratio [2]	Ratio [3]	SMILES
5.97	1.35	10.47	Oc1ccc2oc3ncc(OCc4ccccc4)c(-c4cccc(Cl)c4)c3c2c1
5.38	1.75	34.49	Oc1ccc2oc3ncc(OCc4ccccc4)c(-c4ccccc4)c3c2c1
5.97	1.26	57.42	Oc1ccc2oc3ncc(OCc4cccc(Cl)c4)c(-c4ccccc4)c3c2c1
5.97	3.04	95.58	Oc1ccc2oc3ncc(OCc4ccccc4)c(-c4ccc(Cl)cc4)c3c2c1

The next lines start with the compound.

SMILES	logP [1]	Ratio [2]	Ratio [3]
Oc1ccc2oc3ncc(OCc4ccc(Cl)cc4)c(-c4ccccc4)c3c2c1	5.97	1.23	56.85
Oc1ccc2oc3ncc(OCc4cccc(Cl)c4)c(-c4ccc(Cl)cc4)c3c2c1	6.59	1.53	21.48
Oc1ccc2oc3ncc(OCc4cccc(Cl)c4)c(-c4cccc(Cl)c4)c3c2c1	6.59	1	17.14
Oc1ccc2oc3ncc(OCc4ccc(Cl)cc4)c(-c4ccc(Cl)cc4)c3c2c1	6.59	1.11	5.92
Oc1ccc2oc3ncc(OCc4ccc(Cl)cc4)c(-c4cccc(Cl)c4)c3c2c1	6.59	1.81	2.61
